# Compounds with a hit are over-represented: about 3% of the library has one in this group of screens.
# HTR1A agonist: 5-HT1a (human) receptor agonism; P08908; CHO 5-HT1a Ga15 NFAT-bla reporter, FRET ratio; 0% basal, 100% maximal reference agonist; activation, % at 10 µM; actives 0.56% (n = 65,000); AID 567;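 active means activation above the screen-wide mean activation plus 3 SD, cut at about 19% in these data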;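 further: 0% = DMSO wells and 100% = 5-CT at EC100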
# HTR1E antagonist: blocks the human 5-HT1E serotonin receptor. actives 0.99% (n = 65,000). P28566. CHO 5-HT1E Ga15 NFAT-bla reporter, FRET, antagonist. inhibition, % at 6 µM;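 active means inhibition above a set limit, the mean inhibition across every tested compound plus 3 SD, cut at about 29% in these data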;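 further: signal is the 460 over 535 nm emission ratio of beta-lactamase substrate; 0% = agonist plus DMSO wells and 100% = wells without agonist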
# Target sequence (P28566 whole entry, looked up): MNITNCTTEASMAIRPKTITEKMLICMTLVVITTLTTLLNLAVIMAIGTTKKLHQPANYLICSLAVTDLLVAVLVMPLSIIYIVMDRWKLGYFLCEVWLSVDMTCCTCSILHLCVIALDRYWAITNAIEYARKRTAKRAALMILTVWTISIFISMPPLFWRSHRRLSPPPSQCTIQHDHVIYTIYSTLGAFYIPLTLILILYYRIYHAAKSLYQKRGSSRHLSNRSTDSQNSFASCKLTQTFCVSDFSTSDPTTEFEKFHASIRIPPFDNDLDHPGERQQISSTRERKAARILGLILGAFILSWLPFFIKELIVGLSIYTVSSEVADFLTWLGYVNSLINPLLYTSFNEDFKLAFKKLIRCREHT
# 5HT1E ag: activates the human 5-HT1E serotonin receptor; AID 574; actives 0.69% (n = 65,000); P28566; activation, % at 6 µM; CHO 5-HT1E Ga15 NFAT-bla reporter, FRET; 0% DMSO wells, 100% control agonist wells;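 active means activation above a set limit, the screen-wide mean activation plus 3 SD, cut at about 8.5% in these data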;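 further: 100% = positive control agonist at 1 µM giving full maximal response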
# S1P3 agonist: activates the human S1P3 receptor; S1P3 NFAT-BLA reporter cells, agonism, FRET ratio; relative to 1 µM S1P, basal subtracted; activation, % at 4.5 µM; AID 373; actives 0.1% (n = 60,000);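 active means activation above the screen-wide mean plus 3 SD, cut at about 4.5% in these data, passing the limit was not always enough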
#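 Material: Human S1P3 NFAT-BLA reporter CHO cells | Incubation: Overnight plating, 4 h compound 37 °C, 2 h substrate RT | Signal: FRET β-lactamase substrate fluorescence, excitation 405 nm, 460/535 nm emission ratio, background-subtracted | Compound: 4.5 µM final, single dose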
# 5HT1a antag: 5-HT1a (human) receptor antagonism; P08908; CHO 5-HT1a Ga15 NFAT-bla reporter, antagonist mode; inhibition, % at 10 µM; actives 0.68% (n = 62,000); AID 612;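 active means inhibition above the mean of all tested compounds plus 3 SD, cut at about 43% in these data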;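 further: receptor stimulated by 5-CT agonist at 100 nM near EC80; beta-lactamase reporter measured by ratiometric fluorescence of a cleavable substrate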
# S1P1 ag-PAM: activates or potentiates agonism at human S1P1 receptor | activation, % at 9.5 µM | actives 0.57% (n = 56,000) | S1P1 CRE-bla cells, forskolin, beta-lactamase FRET, potentiator mode; S1P1 agonist co-added at EC20, 2 nM; 100% = saturating reference agonist, 0% = basal | P21453;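 active means activation above a cutoff set at the mean activation of all tested compounds plus 3 SD, cut at about 54% in these data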;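 further: forskolin at 4 µM as EC80 and the EC20 agonist is SEW2871; 100% = SEW2871 at its EC100 plus forskolin at EC80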
# Starred values were filed as active, the others as inactive; · = no result shown.
SMILES,HTR1A agonist,HTR1E antagonist,5HT1E ag,S1P3 agonist,5HT1a antag,S1P1 ag-PAM
Cc1cccc(C)c1OCC(O)Cn1ccnc1C (configuration not stated),1,5,-1,-2,4,4
c1ccc(-c2nc3nonc3nc2-c2ccccc2)cc1,-3,16,-1,6.1*,33,4
Cc1c(C(=O)O)c2cc(O)ccc2n1-c1ccccc1,-4,16,-2,0,13,7
COc1ccccc1N1CCN(C(=O)N2CCOCC2)CC1,-3,-2,-1,0,-10,-13
Cc1ccccc1-c1nc(CN2CCC(C(=O)NCCCN3CCCC3)CC2)c(C)o1,-1,1,17*,0,-11,4
O=C(NCc1ccccc1)C1CCCN(C(=O)Nc2ccccc2)C1 (configuration not stated),-1,12,0,0,5,3
CC(Nc1cc(=O)n(C)c(=O)n1C)c1ccccc1 (configuration not stated),0,8,-2,0,12,·
C=C(C)CSc1nnc(-c2ccccc2)n1N,1,-4,42*,-2,0,·
CCOc1ccccc1OCCCCCc1c(C)n[nH]c1C,0,5,-1,0,20,89*
CC(=O)N1CCN(c2ccc(NCc3ccc4c(c3)OCO4)cc2)CC1,43*,-3,0,0,-7,-26
Cc1nnc(SCc2cn3ccsc3n2)n(N)c1=O,-1,12,0,-1,6,14
Cc1ccnc(NC(=O)CCCOc2cc(=O)n(C)c3ccccc23)c1,0,20,-1,-1,66*,-25
CCN(CC)CCCNC(=O)c1cn(CCOC)c(=O)c2c1c1ccccc1n2C,-2,4,0,0,11,6
c1ccc(-c2ccc(-c3nc(-c4cccnc4)no3)cc2)cc1,-3,0,-1,-1,-40,82*
Cn1c(=O)oc2cc(S(=O)(=O)NCCN3CCN(c4ccccc4F)CC3)ccc21,-2,5,0,0,57*,-9
CC1CC(C)(C)Nc2ccc(OC(=O)c3ccco3)cc21 (configuration not stated),-4,40*,1,-1,51*,68
CC[N+](CC)(CC)C/C(N)=N/O,-5,-6,0,0,2,12
Oc1c(C(Nc2nc3ccccc3s2)c2ccco2)ccc2cccnc12 (configuration not stated),6,34*,-1,-2,62*,5
CCN(CC(=O)Nc1ccc(OC)c(OC)c1)S(=O)(=O)c1ccc(C)cc1,22*,-7,0,1,-18,·
CCOC(=O)c1ccccc1NC(=O)c1cc(S(=O)(=O)N2CCOCC2)ccc1F,2,29*,0,-1,12,4
CCc1c(C)nc2cc(-c3ccc(OC)c(OC)c3)nn2c1N1CCCC1,1,31*,0,·,15,·
COc1ccc(C2C=C(c3ccc(Cl)cc3)Nc3nc(NC(C)=O)nn32)cc1 (configuration not stated),-2,14,0,-1,·,25
CC1Cc2ccccc2N1C(=O)COC(=O)c1ccc(S(=O)(=O)N(C)C)cc1 (configuration not stated),0,1,-1,0,6,-17
c1cncc(-c2nc3cc(Cc4ccc5oc(-c6cccnc6)nc5c4)ccc3o2)c1,0,1,0,-1,5,3
OCCN1CCN(CC(O)COc2ccc3c(c2)OCO3)CC1 (configuration not stated),0,-5,16*,0,-2,9
SMILES,HTR1A agonist,HTR1E antagonist,5HT1E ag,S1P3 agonist,5HT1a antag,S1P1 ag-PAM
COc1cc2c(cc1OC)-c1cc(NC3CCCCC3)nc(=O)n1CC2,2,36*,2,2,9,-62
C/C(N)=C(/C#N)C(=O)CSc1nnnn1-c1ccc(C)cc1,-3,-4,0,-1,11,18
CCc1ccccc1N(CC(=O)N1CCN(c2ccccc2)CC1)S(C)(=O)=O,-1,-8,0,-1,-2,6
COc1cccc(-c2cn3nc(C)c(C)nc3n2)c1,-3,-9,1,0,-10,-3
CCCSc1nc(N2CCOCC2)c2c(c1C#N)CCCC2,0,8,1,23*,·,59
NC(=O)CN1CCN(c2ccccc2F)CC1,-3,7,0,-1,-3,-28
CSCCOC(=O)c1[nH]c2c(c1C)C(=O)CC(c1ccco1)C2 (configuration not stated),0,57*,1,0,27,21
Cc1ccc(Nc2nc(C)c(CCC(C)C)c(=O)[nH]2)cc1,-4,-3,1,-1,-9,8
CCOC(=O)c1[nH]c2c(c1C)C(=O)CC(c1ccco1)C2 (configuration not stated),-1,74*,0,-1,53*,-10
CCC(c1nnnn1Cc1ccc2c(c1)OCO2)N1CCN(c2ccccc2)CC1 (configuration not stated),0,14,-2,0,39,8
Cc1noc(C)c1CSc1nc2[nH]ncc2c(=O)n1-c1ccccc1,-1,52*,0,-1,37,·
O=C(Nn1c(Cc2cccs2)nc2ccccc2c1=O)c1cccs1,-2,11,-1,-2,-2,2
Clc1ccc(-n2nnnc2Sc2ncnc3sccc23)cc1,-2,82*,0,1,69*,82*
CC(=O)C1=C(O)C(=O)N(CCN2CCOCC2)C1c1ccccc1 (configuration not stated),-2,16,9.3*,0,12,4
CCCCCCc1cc2cc(C(=O)NC)c(=N)oc2cc1O,33*,2,2,-2,·,5
COc1ccc(C(=O)Oc2c(CN3CCOCC3)cc(Cl)c3cccnc23)cc1,1,-2,2,-1,8,4
COc1ccc(C)cc1S(=O)(=O)N(CC(=O)O)c1ccc(F)cc1,0,-1,0,-1,-10,·
O=S(=O)(c1ccc2oc(-c3ccncc3)nc2c1)c1ccc2oc(-c3ccncc3)nc2c1,27*,-14,1,0,-16,-16
Oc1ccc(CNc2ccccc2)c2cccnc12,-1,-11,0,0,10,-17
COC(=O)C1=C(N)Oc2cc(C)oc(=O)c2C1c1ccncc1 (configuration not stated),-2,-5,0,5,·,3
O=C(CSc1nc2ccccc2c(=O)n1CC1CCCO1)NCC1CCCO1 (configuration not stated),0,-3,0,0,-1,-13
